Measurements: ChEMBL document CHEMBL1123594, “Antiradiation compounds. 20. 1-Methylquinolinium(and pyridinium)-2-dithioacetic acid derivatives” (J Med Chem, 1987)

What was measured:
Mus musculus [1] = test: Percent survival was determined over a period of 30 days after intraperitoneal administration of a dose of 75 mg/kg in mice; format: functional; conditions: Mus musculus, ip, 720 h
How it was run: (§1)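 Female C57 B16 mice (18-20 g), groups of 10, dosed ip in water or 10-20% aqueous ethanol (sometimes with Klucel or a Tween). Whole-body 1000-rad γ-irradiation 30 min after dosing. Survival was followed over 30 days, and animals alive beyond 30 days were counted as protected. Testing was done at Walter Reed Army Institute of Research.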

[2] = Toxic dose was determined after (ip) administration of a dose of 75 mg/kg in mice at 1000-rad-gamma-radiation for 30 mins; format: toxicity, organism-based; parameters: dose 75 mg/kg; conditions: mouse, in vivo
How it was run: (§2)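 Drug-toxicity deaths were counted within the radioprotection groups: 10 female C57 B16 mice, dosed by the route stated, then given whole-body 1000-rad γ-irradiation 30 min later. Deaths attributed to compound toxicity occurred before day 5 and were scored separately from the 30-day survival count.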

Mus musculus [3] = test: Percent survival was determined over a period of 30 days after intraperitoneal administration of a dose of 37.5 mg/kg in mice; format: functional; conditions: ip, 720 h; how it was run: as §1
Mus musculus [4] = test: Percent survival was determined over a period of 30 days after intraperitoneal administration of a dose of 18.8 mg/kg in mice; format: functional; conditions: ip, 720 h; how it was run: as §1
[5] = Toxic dose was determined after (ip) administration of a dose of 18.8 mg/kg in mice at 1000-rad-gamma-radiation for 30 mins; format: toxicity, organism-based; parameters: dose 18.8 mg/kg; conditions: mouse, in vivo; how it was run: as §2
Mus musculus [6] = test: Percent survival was determined over a period of 30 days after intraperitoneal administration of a dose of 4.7 mg/kg in mice; format: functional; conditions: ip, 720 h; how it was run: as §1
Mus musculus [7] = test: Percent survival was determined over a period of 30 days after intraperitoneal administration of a dose of 9.4 mg/kg in mice; format: functional; conditions: ip, 720 h; how it was run: as §1
Mus musculus [8] = species on record: Mus musculus; test: Percent protective effect was determined in mice using 825 rads for 30 min; format: functional
Mus musculus [9] = test: Percent protective effect was determined in mice using 1000 rads for 30 min after administration of 25 mg/kg; format: functional
Mus musculus [10] = test: Percent protective effect was determined in mice using 825 rads for 30 min after administration of 350 mg/kg; format: functional
Mus musculus [11] = test: Percent survival was determined over a period of 30 days after intraperitoneal administration of a dose of 2.34 mg/kg in mice; format: functional; conditions: ip, 720 h; how it was run: as §1
Mus musculus [12] = test: Percent survival was determined over a period of 30 days after intraperitoneal administration of a dose of 4.69 mg/kg in mice; format: functional; conditions: ip, 720 h; how it was run: as §1
Mus musculus [13] = test: Percent survival was determined over a period of 30 days after intraperitoneal administration of a dose of 9.38 mg/kg in mice; format: functional; conditions: ip, 720 h; how it was run: as §1
[14] = Toxic dose was determined after (ip) administration of a dose of 9.38 mg/kg in mice at 1000-rad-gamma-radiation for 30 mins; format: toxicity, organism-based; parameters: dose 9.38 mg/kg; conditions: mouse, in vivo; how it was run: as §2
[15] = Toxic dose was determined after (ip) administration of a dose of 150 mg/kg in mice at 1000-rad-gamma-radiation for 30 mins; format: toxicity, organism-based; parameters: dose 150 mg/kg; conditions: mouse, in vivo; how it was run: as §2
Mus musculus [16] = test: Percent survival was determined over a period of 30 days after intraperitoneal administration of a dose of 150 mg/kg in mice; format: functional; conditions: ip, 720 h; how it was run: as §1
Mus musculus [17] = test: Percent survival was determined over a period of 30 days after intraperitoneal administration of a dose of 2.3 mg/kg in mice; format: functional; conditions: ip, 720 h; how it was run: as §1
[18] = Toxic dose was determined after (ip) administration of a dose of 9.4 mg/kg in mice at 1000-rad-gamma-radiation for 30 mins; format: toxicity, organism-based; parameters: dose 9.4 mg/kg; conditions: mouse, in vivo; how it was run: as §2
Mus musculus [19] = test: Percent survival was determined over a period of 30 days after intraperitoneal administration of a dose of 300 mg/kg in mice; format: functional; conditions: ip, 720 h; how it was run: as §1
Mus musculus [20] = test: Percent survival was determined over a period of 30 days after intraperitoneal administration of a dose of 1200 mg/kg in mice; format: functional; conditions: ip, 720 h; how it was run: as §1
[21] = Toxic dose was determined in 10-20% ethanol by ip administration in mice. The radiation protective properties were evaluated for groups of 10 mice exposed to 849-rad-gamma-radiation 30 min after dosing.; format: toxicity, organism-based; conditions: mouse, in vivo
Mus musculus [22] = test: Percent survival was determined over a period of 30 days after intraperitoneal administration of a dose of 600 mg/kg in mice; format: functional; conditions: ip, 720 h; how it was run: as §1
[23] = Toxic dose was determined after (ip) administration of a dose of 1200 mg/kg in mice at 1000-rad-gamma-radiation for 30 mins; format: toxicity, organism-based; parameters: dose 1200 mg/kg; conditions: mouse, in vivo; how it was run: as §2

Structure (SMILES): CN(C)CCNC(=Cc1ccc2ccccc2[n+]1C)NCCN(C)C.[I-]
- survival at 75 mg/kg (Mus musculus [1]): 0%
- LD50 at 0.5 h [2]: 90 mg/kg
- survival at 37.5 mg/kg (Mus musculus [3]): 0%
- survival at 18.8 mg/kg (Mus musculus [4]): 0%

Structure (SMILES): CS/C(=C\c1cccc[n+]1C)N1CCN(C)CC1.[I-]
- LD50 at 0.5 h [5]: 60 mg/kg
- survival at 4.7 mg/kg (Mus musculus [6]): 0%
- survival at 9.4 mg/kg (Mus musculus [7]): 0%
- survival at 18.8 mg/kg (Mus musculus [4]): 10%

Structure (SMILES): O=[N+]([O-])c1ccc(CSC(=S)C[n+]2ccccc2)cc1.[Cl-]
- Protective effect (Mus musculus [8]): 33%

Structure (SMILES): N#CC(C#N)=C([S-])[S-].[Zn+2]
- Protective effect (Mus musculus [9]): <25%

Structure (SMILES): C=CCSC(=S)C[n+]1ccccc1.[Cl-]
- Protective effect (Mus musculus [8]): >17%

Structure (SMILES): N#CC(C#N)=C([S-])[S-].[K+].[K+]
- Protective effect (Mus musculus [10]): >25%

Structure (SMILES): CSC(=Cc1cccc(C)[n+]1C)SC.[I-]
- LD50 at 0.5 h [5]: 50 mg/kg
- survival at 4.7 mg/kg (Mus musculus [6]): 0%
- survival at 9.4 mg/kg (Mus musculus [7]): 0%
- survival at 18.8 mg/kg (Mus musculus [4]): 40%

Structure (SMILES): CS/C(=C\c1cccc[n+]1C)N1CCOCC1.[I-]
- LD50 at 0.5 h [5]: 50 mg/kg
- survival at 4.7 mg/kg (Mus musculus [6]): 0%
- survival at 9.4 mg/kg (Mus musculus [7]): 0%
- survival at 18.8 mg/kg (Mus musculus [4]): 0%

Structure (SMILES): CSC(=Cc1cccc[n+]1C)SC.[I-]
- LD50 at 0.5 h [5]: 30 mg/kg
- survival at 4.7 mg/kg (Mus musculus [6]): 0%
- survival at 9.4 mg/kg (Mus musculus [7]): 0%
- survival at 18.8 mg/kg (Mus musculus [4]): 50%

Structure (SMILES): CS/C(=C\c1ccc2cc(C)ccc2[n+]1C)N1CCOCC1.[I-]
- survival at 2.34 mg/kg (Mus musculus [11]): 0%
- survival at 4.69 mg/kg (Mus musculus [12]): 0%
- survival at 9.38 mg/kg (Mus musculus [13]): 60%
- LD50 at 0.5 h [14]: 15 mg/kg

Structure (SMILES): Cc1ccc2c(ccc(CC(=S)[S-])[n+]2C)c1
- LD50 at 0.5 h [15]: 225 mg/kg
- survival at 75 mg/kg (Mus musculus [1]): 20%
- survival at 37.5 mg/kg (Mus musculus [3]): 10%
- survival at 150 mg/kg (Mus musculus [16]): 10%

Structure (SMILES): COc1ccc2c(ccc(C=C(SC)SC)[n+]2C)c1.[I-]
- survival at 4.7 mg/kg (Mus musculus [6]): 0%
- survival at 2.3 mg/kg (Mus musculus [17]): 0%
- LD50 at 0.5 h [18]: 30 mg/kg
- survival at 9.4 mg/kg (Mus musculus [7]): 0%

Structure (SMILES): CSC(=Cc1cccc(C=C(SC)SC)[n+]1C)SC.[I-]
- survival at 4.7 mg/kg (Mus musculus [6]): 10%
- survival at 2.3 mg/kg (Mus musculus [17]): 10%
- LD50 at 0.5 h [18]: 25 mg/kg
- survival at 9.4 mg/kg (Mus musculus [7]): 30%

Structure (SMILES): C[n+]1c(CC(=S)[S-])cccc1CC(=S)[S-].[I-].[Na+].[Na+]
- survival at 300 mg/kg (Mus musculus [19]): 0%
- survival at 1200 mg/kg (Mus musculus [20]): 0%
- LD50 at 0.5 h [21]: > 600 mg/kg
- survival at 600 mg/kg (Mus musculus [22]): 0%
- LD50 at 0.5 h [23]: > 600 mg/kg
